Screens deposited in PubChem by several laboratories.
Arrestin-AP2 inh: inhibitors of human beta-arrestin and AP2 interaction | actives 0.31% (n = 340,000) | FITC-arrestin peptide / GST-AP2 beads, flow cytometry; AP2 beta2 appendage carries R879A mutation | inhibition, % at 10 µM;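 active = inhibition above a set limit, near 3 SD of compounds lacking own fluorescence, cut at about 54% in these data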;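 note: plate controls were DMSO wells for no effect and 5 µM unlabelled arrestin peptide for full effect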
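Assay system: GST-AP2 R879A bound to glutathione beads, E. coli-expressed; Medium: PBS with 0.05% Tween 20 and 0.1% BSA; Also added: fluorescein-tagged arrestin peptide at 50 nM final; Timing: 12 min plus 1 h, RT; Measured by: flow cytometry, FL1 (488/535 nm); Evaluation: percent drop in bead-associated FITC signal.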
FAS TE block: inhibitors of human fatty acid synthase thioesterase domain | P49327 | recombinant FAS-TE, OMFH fluorogenic substrate, fluorescence endpoint | inhibition, % at 15 µM | actives 0.67% (n = 360,000) | AID 602261;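 active = compounds whose normalised, plate-corrected inhibition of enzyme fluorescence in the single-dose primary screen is 50% or more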;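 note: 0% = DMSO with enzyme and 100% = substrate without enzyme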
SENP1 FRET inh: blocks the human SENP1 SUMO protease catalytic domain. actives 0.21% (n = 360,000). recombinant SENP1 catalytic domain, CyPet-SUMO1-YPet FRET cleavage. Q9P0U3. inhibition, % at 10 µM. AID 624204;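 active = inhibition at least 30% at 10 µM, raw YFP signal under a set limit, fluorescence ratio 0.5 to 1.5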;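 note: 0% = enzyme with DMSO and 100% = no enzyme wells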
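material = recombinant human SENP1 catalytic domain, His6-tagged | quantity = 20 pM enzyme | reagent = 25 nM SUMO1 FRET substrate | compound dosing = 10 µM single point, 0.5% DMSO | timing = 50 min enzyme reaction, room temperature, light-protected | detection = FRET, CFP and YFP emission | control set = no-enzyme low, enzyme-DMSO high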
GASC-1 inh: blocks human GASC-1 demethylase activity. Q9H3R0. GST-JMJD2C(1-420) H3K9me3 demethylation, DELFIA europium. inhibition, % at 2.35 µM. AID 2099. actives 0.069% (n = 330,000);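 active = more than half of a compound's replicate wells show inhibition beyond 50%, single wells judged on their own value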;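 note: signal counts dimethyl H3K9 product captured on neutravidin plate; 0% = median of DMSO wells and 100% = 0.3 times that DMSO median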
FAS-TE inh conf: FAS thioesterase (human) inhibition, confirmation; shares compounds with FAS TE block; recombinant FAS-TE, OMFH fluorogenic substrate, fluorescence; inhibition, % at 15 µM; actives 45% (n = 2,300);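 active = compounds inhibiting the enzyme by at least 50% at 15 µM in any one of the replicates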;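 note: 0% = enzyme with DMSO only and 100% = wells lacking enzyme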
* marks the source's active call; other numbers are inactive results. Shown are actives, neighbours in structure and some others; about 1.1% of the full set was active somewhere.

Results for COc1cc(-c2cc(C(=O)Nc3c(Cl)cc(Cl)cc3Cl)c3ccccc3n2)cc(OC)c1OC ?
Arrestin-AP2 inh: -4; FAS TE block: 56*; SENP1 FRET inh: 0; GASC-1 inh: 3; FAS-TE inh conf: 19

What do the screens show for `O=[N+]([O-])c1ccc(C(O)C(CO)NC(=S)Nc2ccccc2)cc1` (stereo not given)?
Arrestin-AP2 inh: 43; FAS TE block: 59*; SENP1 FRET inh: -1; GASC-1 inh: 0; FAS-TE inh conf: 55*

What do the screens show for `O=C(COC(=O)c1ccccc1C(=O)c1ccc(Cl)c([N+](=O)[O-])c1)NC1CCCCCC1`?
Arrestin-AP2 inh: -11; FAS TE block: 28; SENP1 FRET inh: 3; GASC-1 inh: 11

Results for CCOc1ccc(OCCC(=O)OC(C)C(=O)Nc2ccc(Cl)cn2)cc1 (stereo not given) ?
Arrestin-AP2 inh: 36; FAS TE block: 7; SENP1 FRET inh: 0

How did Cc1ccc2nc(-c3ccccc3)cc(C(=O)N3CCN(S(=O)(=O)c4c(C)noc4C)CC3)c2c1 do in these assays?
Arrestin-AP2 inh: -2; FAS TE block: 70*; SENP1 FRET inh: -2; GASC-1 inh: -3; FAS-TE inh conf: 19

What do the screens show for `O=C(NN1C(=O)c2ccccc2NC1c1ccc([N+](=O)[O-])o1)c1ccc([N+](=O)[O-])cc1` (stereo not given)?
Arrestin-AP2 inh: -21; FAS TE block: 30; SENP1 FRET inh: -2; GASC-1 inh: 1

What do the screens show for `CS(=O)(=O)N(CC(=O)Nc1c(F)cccc1F)c1cccc([N+](=O)[O-])c1`?
Arrestin-AP2 inh: -5; FAS TE block: -3; SENP1 FRET inh: 0; GASC-1 inh: 1

Results for CCN1C(=O)[C@@H]2[C@@H](c3ccc(-c4ccc5c(c4)OCO5)c(OC)c3)N3CCCC[C@@]3(C(=O)OC)[C@@H]2C1=O ?
Arrestin-AP2 inh: 7; FAS TE block: 53*; SENP1 FRET inh: 0; GASC-1 inh: 16; FAS-TE inh conf: 17

Results for CCOC(=O)c1sc(N2C(=O)C(O)=C(C(=O)c3ccco3)C2c2ccc([N+](=O)[O-])cc2)nc1C (stereo not given) ?
Arrestin-AP2 inh: -8; FAS TE block: 56*; SENP1 FRET inh: -43; GASC-1 inh: 14; FAS-TE inh conf: 73*

How did COc1ccc(-c2nn(-c3ccccc3)cc2/C=N/NC(=O)c2cccc(S(=O)(=O)Nc3ccccc3Cl)c2)cc1 do in these assays?
Arrestin-AP2 inh: 0; FAS TE block: 59*; SENP1 FRET inh: 0; GASC-1 inh: 10; FAS-TE inh conf: 16

What do the screens show for `O=C(NC(=S)NCC1CCCO1)c1cccc([N+](=O)[O-])c1` (stereo not given)?
Arrestin-AP2 inh: -8; FAS TE block: 1; SENP1 FRET inh: 0; GASC-1 inh: -2

How did COc1ccc(C(=O)NC(=S)Nc2cccc3nc(C)ccc23)cc1OC do in these assays?
Arrestin-AP2 inh: -4; FAS TE block: 0; SENP1 FRET inh: -1; GASC-1 inh: -5

What do the screens show for `CCc1ccc(S(=O)(=O)c2nnn3c2nc(NCCNC(C)=O)c2ccccc23)cc1`?
Arrestin-AP2 inh: 4; FAS TE block: 77*; SENP1 FRET inh: 1; GASC-1 inh: 6; FAS-TE inh conf: 79*

How did NC(=S)n1[nH]c(-c2ccc([N+](=O)[O-])cc2)c(N=Nc2ccc(Cl)cc2)c1=O do in these assays?
Arrestin-AP2 inh: 0; FAS TE block: 66*; SENP1 FRET inh: 3; FAS-TE inh conf: 40*

What do the screens show for `Cc1nn(-c2ccccc2)c(N2CCCC2)c1/C=N/NC(=O)c1cc(-c2cccs2)nc2ccccc12`?
Arrestin-AP2 inh: 20; FAS TE block: 80*; SENP1 FRET inh: 2; GASC-1 inh: 2; FAS-TE inh conf: 13

How did CC(C)OC(=O)/C(C#N)=C/c1cn(C)c2ccccc12 do in these assays?
Arrestin-AP2 inh: -3; FAS TE block: 52*; SENP1 FRET inh: -71; GASC-1 inh: -34; FAS-TE inh conf: 49*

Results for Cc1ccccc1OCC(=O)OCC(=O)NCc1ccccc1 ?
Arrestin-AP2 inh: 45; FAS TE block: -2; SENP1 FRET inh: 6; GASC-1 inh: 15

How did O=C(Nc1ccc(S(=O)(=O)N2CCCC2)cc1)N1c2ccccc2Sc2ccccc21 do in these assays?
Arrestin-AP2 inh: -6; FAS TE block: 76*; SENP1 FRET inh: 0; GASC-1 inh: 2; FAS-TE inh conf: 29
